In ChEMBL document CHEMBL2401624, “Synthesis and biological evaluation of novel substituted pyrrolo[1,2-a]quinoxaline derivatives as inhibitors of the human protein kinase CK2” (Eur J Med Chem, 2013):

Columns and labels:
Jurkat [1] = assay: Selectivity index, ratio of CC50 for human PHA-activated PBMC to CC50 for human Jurkat cells
Jurkat [2] = assay: Antiproliferative activity against human Jurkat cells after 1 to 3 days by MTS assay; assay type: functional
Summary of the method: (§1)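 Leukemic lines grown in RPMI 1640 with 10% FCS, penicillin/streptomycin and L-glutamine at 37°C, 5% CO2. Cells washed twice in PBS, plated in quadruplicate with compound at 0, 1, 5, 10, 20 and 50 µM for 1, 2 and 3 days. MTS added for 3 h at 37°C, absorbance read at 490 nm. CC50 after 3 days by linear regression, mean ± SD of 3 independent experiments.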

MV4-11 [3] = assay: Antiproliferative activity against human MV4-11 cells after 1 to 3 days by MTS assay; assay type: functional; summary of the method: as §1
[4] = Cytotoxicity against human PHA-activated PBMC after 1 to 3 days by MTS assay; assay type: cell-based
Summary of the method: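 PBMNC from blood of healthy volunteers, isolated by Ficoll gradient centrifugation and stimulated with PHA (5 µg/mL). Cells washed in PBS, plated in quadruplicate with compound at 0, 1, 5, 10, 20 and 50 µM for 1 to 3 days. MTS read at 490 nm after 3 h at 37°C. CC50 at day 3 by linear regression, mean ± SD of 3 independent experiments.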

Casein kinase II = Casein kinase II (Homo sapiens, UniProt P19784+P67870+P68400); assay: Inhibition of human recombinant CK2 expressed in Escherichia coli BL21(DE3) using RRRDDDSDDD as substrate after 15 mins by capillary electrophoretic analysis
Casein kinase II, sequence (P67870 whole entry): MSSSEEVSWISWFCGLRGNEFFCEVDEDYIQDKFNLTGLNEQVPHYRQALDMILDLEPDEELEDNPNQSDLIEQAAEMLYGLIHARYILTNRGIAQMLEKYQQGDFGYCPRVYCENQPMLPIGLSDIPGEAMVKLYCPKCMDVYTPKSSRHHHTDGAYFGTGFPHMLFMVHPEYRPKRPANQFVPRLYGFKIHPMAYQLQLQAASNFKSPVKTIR
Casein kinase II, sequence (P68400 whole entry): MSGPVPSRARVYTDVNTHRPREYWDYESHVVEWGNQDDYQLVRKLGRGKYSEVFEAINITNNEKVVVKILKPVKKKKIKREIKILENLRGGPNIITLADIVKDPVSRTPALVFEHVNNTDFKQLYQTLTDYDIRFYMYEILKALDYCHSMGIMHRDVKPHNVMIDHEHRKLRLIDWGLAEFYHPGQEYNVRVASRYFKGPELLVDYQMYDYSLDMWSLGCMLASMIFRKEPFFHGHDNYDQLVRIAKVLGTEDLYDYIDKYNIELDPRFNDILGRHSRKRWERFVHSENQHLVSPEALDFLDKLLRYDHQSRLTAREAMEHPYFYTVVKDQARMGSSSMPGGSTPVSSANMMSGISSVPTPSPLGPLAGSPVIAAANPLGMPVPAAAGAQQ
Casein kinase II, sequence (P19784 whole entry): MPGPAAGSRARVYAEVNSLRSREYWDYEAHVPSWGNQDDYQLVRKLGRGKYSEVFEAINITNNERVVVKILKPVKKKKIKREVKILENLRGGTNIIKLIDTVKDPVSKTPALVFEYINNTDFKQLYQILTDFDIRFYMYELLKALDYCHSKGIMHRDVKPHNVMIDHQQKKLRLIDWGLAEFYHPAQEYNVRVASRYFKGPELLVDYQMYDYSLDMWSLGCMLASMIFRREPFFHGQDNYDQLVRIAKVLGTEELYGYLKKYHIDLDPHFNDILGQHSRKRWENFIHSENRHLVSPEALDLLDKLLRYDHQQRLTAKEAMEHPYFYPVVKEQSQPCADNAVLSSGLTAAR

K562 = assay: Antiproliferative activity against human K562 cells after 1 to 3 days by MTS assay; assay type: functional; summary of the method: as §1
U-937 = assay: Antiproliferative activity against human U937 cells after 1 to 3 days by MTS assay; assay type: functional; summary of the method: as §1
MV4-11 [5] = assay: Selectivity index, ratio of CC50 for human PHA-activated PBMC to CC50 for human MV4-11 cells

| Structure (SMILES) | IC50 (Casein kinase II) | Selectivity Index (Jurkat [1]) | CC50 (Jurkat [2]) | CC50 (MV4-11 [3]) | CC50 [4] | CC50 (K562) | CC50 (U-937) | Selectivity Index (MV4-11 [5]) |
| --- | --- | --- | --- | --- | --- | --- | --- | --- |
| O=C(O)c1nc2cc(Nc3cccc(Cl)c3)ccc2n2cccc12 | 0.982 µM | 1.6 | 31.4 µM | 47 µM | > 50 µM | > 50 µM | 39.2 µM | – |
| O=C(O)c1ccc2c(c1)nc(Nc1cccc(Cl)c1)c1cc(-c3cccnc3)cn12 | 1.57 µM | – | – | – | – | – | – | – |
| C#Cc1cccc(Nc2nc3cc(C(=O)O)ccc3n3cc(-c4cccnc4)cc23)c1 | 0.89 µM | – | – | – | – | – | – | – |
| Nc1cccc(C#Cc2ccc3c(c2)nc(C(=O)O)c2cccn23)c1 | 8.25 µM | – | – | – | – | – | – | – |
| O=C(O)c1cc2c(Nc3cccc(Cl)c3)nc3ccccc3n2c1 | 4.28 µM | – | > 50 µM | > 50 µM | > 50 µM | > 50 µM | > 50 µM | – |
| C#Cc1cccc(Nc2nc3ccccc3n3cc(C(=O)O)cc23)c1 | 1.89 µM | – | 41 µM | > 50 µM | > 50 µM | > 50 µM | > 50 µM | – |
| O=C(O)c1ccc2c(c1)nc(Nc1cccc(Cl)c1)c1ccncc12 [SILMITASERTIB] | – | – | 4.5 µM | 3 µM | 50 µM | 7 µM | 4.2 µM | – |

Second part, led by results:

| IC50 (Casein kinase II) | Structure (SMILES) | Selectivity Index (Jurkat [1]) | CC50 (Jurkat [2]) | CC50 (MV4-11 [3]) | CC50 [4] | CC50 (K562) | CC50 (U-937) | Selectivity Index (MV4-11 [5]) |
| --- | --- | --- | --- | --- | --- | --- | --- | --- |
| 0.85 µM | C#Cc1cccc(Nc2ccc3c(c2)nc(C(=O)O)c2cccn23)c1 | – | – | – | – | – | – | – |
| 0.049 µM | O=C(O)c1ccn2c1c(Nc1cccc(Cl)c1)nc1ccccc12 | – | > 50 µM | > 50 µM | > 50 µM | 42 µM | 47.7 µM | – |
| 0.134 µM | C#Cc1cccc(Nc2nc3ccccc3n3ccc(C(=O)O)c23)c1 | – | > 50 µM | > 50 µM | > 50 µM | > 50 µM | > 50 µM | – |
| 0.118 µM | O=C(O)c1ccc2c(c1)nc(Nc1cccc(Cl)c1)c1cccn12 | – | > 50 µM | 20 µM | > 50 µM | > 50 µM | > 50 µM | >2.5 |
| 0.078 µM | C#Cc1cccc(Nc2nc3cc(C(=O)O)ccc3n3cccc23)c1 | – | > 50 µM | 20 µM | > 50 µM | > 50 µM | > 50 µM | >2.5 |
| 0.834 µM | O=C(O)c1ccc2nc(Nc3cccc(Cl)c3)c3cccn3c2c1 | – | > 50 µM | > 50 µM | > 50 µM | > 50 µM | > 50 µM | – |
| 0.834 µM | C#Cc1cccc(Nc2nc3ccc(C(=O)O)cc3n3cccc23)c1 | – | > 50 µM | > 50 µM | > 50 µM | > 50 µM | > 50 µM | – |
| 0.04 µM | O=c1oc2c(O)c(O)cc3c(=O)oc4c(O)c(O)cc1c4c23 [ELLAGIC ACID] | – | – | – | – | – | – | – |
